Experimental data reported in PMC10041147 (RSC Advances, 2023).

How the values were obtained:
[1] = biological target: T1, Pseudomonas aeruginosa lectin LecA (Pseudomonas aeruginosa, UniProt Q05097); experiment: Electrochemical; settings: LecA sensor, n.b. = no binding; for K d from CV: cyclic voltammetry; for K d from DPV: differential pulse voltammetry
T1 sequence (Q05097 1-122): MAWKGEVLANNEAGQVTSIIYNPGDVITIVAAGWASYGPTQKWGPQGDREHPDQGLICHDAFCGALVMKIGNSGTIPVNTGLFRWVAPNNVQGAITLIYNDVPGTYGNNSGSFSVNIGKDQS
Outline: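 P. aeruginosa LecA (commercial, ≥70%) coupled at 10 μM for 1 h to an EDC/NHS-activated MUA/DTT layer on a gold nanoparticle–graphene screen-printed electrode, then blocked 30 min with 1% BSA. Sugars titrated in 10 mM PBS with 1 mM CaCl2 and 1 mM MnCl2. Read in 25 mM [Fe(CN)6]3−/4− with 0.2 M KCl at 25 °C. CV: −0.2 to 0.8 V, 0.05 V s−1. DPV: −0.2 to 0.5 V. Reduction-peak Δip fitted to a one-site model.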

LecA = settings: n.b. = no binding, no reference given; cited from earlier work
ConA = settings: read-out: Reported Kd; cited from earlier work

Row | Compound | K d from CV [1] | K d from DPV [1] | Reported Kd (LecA) | Kd (ConA) [µM]
1 | OC[C@H]1OC(O)[C@@H](O)[C@@H](O)[C@@H]1O (some centres unmarked) [mannose (3), mannose] | n.b. | n.b. | n.b. | 57
2 | mannan [mannan (4)] | n.b. | n.b. | n.b. | 3
